In the library only some 2.1% were active in any assay of this set; here they are far more common.
UCH37 DUB inh: blocks the human deubiquitinase UCH37; actives 0.33% (n = 330,000); inhibition, % (no concentration beside the values); purified proteasome/UCH37, Ub-AMC cleavage fluorescence; Q9Y5K5;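 active = mean inhibition over replicate wells above about 20%, limit read from the data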;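 also: 0% = compound-free wells with enzyme and 100% = wells lacking proteasome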
Target sequence (Q9Y5K5 whole entry, looked up): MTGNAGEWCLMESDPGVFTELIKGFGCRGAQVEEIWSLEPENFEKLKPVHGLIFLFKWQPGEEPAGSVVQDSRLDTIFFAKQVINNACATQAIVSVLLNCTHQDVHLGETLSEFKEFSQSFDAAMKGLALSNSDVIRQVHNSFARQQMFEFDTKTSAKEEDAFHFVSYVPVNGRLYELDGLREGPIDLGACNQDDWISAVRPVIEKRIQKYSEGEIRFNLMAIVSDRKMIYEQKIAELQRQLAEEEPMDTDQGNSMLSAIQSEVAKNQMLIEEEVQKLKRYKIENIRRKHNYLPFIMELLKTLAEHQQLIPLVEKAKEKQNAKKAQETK
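Test system – human UCH37 enzyme supplied as purified proteasome complex · Incubation – 30 min preincubation with enzyme, 25 min cleavage at room temperature · Detection – AMC fluorescence from Ub-AMC cleavage, excitation 355 nm, emission 460 nm · Benchmarks – no-proteasome wells (full inhibition) and compound-free wells (no inhibition)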
HKDC1 inh: HKDC1 (human) hexokinase inhibition; actives 0.16% (n = 340,000); recombinant HKDC1, G6PDH/diaphorase resazurin coupled fluorescence; inhibition, % at 20 µM;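 active = inhibition above about 35% when tested at 20 µM, limit read from the data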;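 also: plate controls were DMSO wells with enzyme for no effect and DMSO wells lacking enzyme for full effect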
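Assay system – recombinant HKDC1 (HK5) hexokinase enzyme, produced in-house · Input – HKDC1 at 5 µg/mL · Reagent – glucose plus 1 mM ATP as hexokinase substrates · Timing – 90 min reaction incubation at room temperature, dark · Measured by – G6PDH/diaphorase-coupled fluorescence, 1 mM NADP, 100 µM resazurin, 525/613 nm · Benchmarks – DMSO-enzyme wells negative, buffer-substituted wells positive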
PfG6PD inh: PfG6PD (Plasmodium falciparum) enzyme inhibition. AID 504690. PfGluPho enzyme, NADPH resazurin-diaphorase fluorescence. inhibition, % at 20 µM. actives 0.78% (n = 350,000);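 active = inhibition reaching at least a set limit at 20 µM in the primary screen, cut at about 59% in these data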;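 also: 0% = DMSO wells with substrate and 100% = DMSO wells lacking glucose-6-phosphate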
Cardio protect: myocardial damage modulation in H9c2 cells; H9c2 cardiomyocytes, H2O2 injury protection, ATPLite, 2 h; protection from H2O2 cell death, % at 20 µM; actives 0.63% (n = 360,000);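 active = compounds giving at least 50% protection of heart cells from peroxide-induced death in the single-dose screen, raw or plate-pattern-corrected value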;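 also: 0% = DMSO wells with peroxide and 100% = DMSO wells without peroxide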
aDG glyco act: increases alpha dystroglycan glycosylation; activation, % at 10 µM; Pro5-aDG cells, alpha-DG glycosylation AlphaScreen (IIH6); 0% Pro5, 100% B10-LARGE cell signal; actives 0.22% (n = 360,000);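 active = activation of at least 8% versus controls, or a plate z-score of at least 8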;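 also: Pro5 are CHO cells carrying HIG-tagged alpha-DG that lacks glycosylation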
Beta2AR agonist: human beta-2 adrenergic receptor agonism by FAP. P07550. Am2.2-beta2AR cells, FAP receptor internalization, flow cytometry. response, % (concentration not given with the values). actives 0.43% (n = 340,000). AID 504454;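 active = response above a set limit, near 3 SD of response in nonfluorescent compounds, cut at about 42% in these data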
Target sequence (P07550 whole entry, looked up): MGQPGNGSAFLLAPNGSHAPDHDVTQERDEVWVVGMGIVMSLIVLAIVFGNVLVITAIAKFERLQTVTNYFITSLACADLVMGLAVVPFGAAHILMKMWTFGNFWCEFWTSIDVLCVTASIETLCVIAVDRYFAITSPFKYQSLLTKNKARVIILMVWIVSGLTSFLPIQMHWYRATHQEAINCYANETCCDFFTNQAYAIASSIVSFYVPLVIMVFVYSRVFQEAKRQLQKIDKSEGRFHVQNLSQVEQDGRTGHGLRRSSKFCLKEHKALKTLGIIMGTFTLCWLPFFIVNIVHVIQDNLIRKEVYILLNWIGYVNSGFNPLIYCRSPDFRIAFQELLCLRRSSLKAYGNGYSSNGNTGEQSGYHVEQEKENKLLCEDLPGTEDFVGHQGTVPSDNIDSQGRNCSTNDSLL
PfGluPho conf: confirmation of Plasmodium falciparum G6PD inhibitors; recombinant PfGluPho, NADPH-diaphorase-resazurin fluorescence; shares compounds with PfG6PD inh; AID 504753; inhibition, % at 20 µM; actives 34% (n = 2,400);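 active = inhibition of at least 50% at 20 µM in any single replicate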;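 also: 0% = DMSO with substrate and 100% = DMSO lacking glucose-6-phosphate substrate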
Diaph ctr 10uM: diaphorase inhibition or oxidation at 10 uM NADPH. shares compounds with PfG6PD inh. diaphorase-coupled resazurin reduction, fluorescence, NADPH 10 uM. inhibition, % at 20 µM. actives 39% (n = 820);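 active = average inhibition reaching 50% or more with the compound at 20 µM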;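 also: resorufin red fluorescence formed as diaphorase reduces resazurin using NADPH; 0% = DMSO with enzyme and 100% = DMSO without enzyme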
Diaph ctr 30uM: diaphorase inhibition or oxidation at 30 uM NADPH; shares compounds with PfG6PD inh; Diaphorase/resazurin coupled assay, resorufin fluorescence; inhibition, % at 20 µM; actives 29% (n = 820);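 active = inhibition averaging 50% or more, tested at 20 µM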;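 also: 0% = DMSO with enzyme and 100% = DMSO wells lacking diaphorase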
* marks the source's active call; other numbers are inactive results; · = no result shown.

SMILES	UCH37 DUB inh	HKDC1 inh	PfG6PD inh	Cardio protect	aDG glyco act	Beta2AR agonist	PfGluPho conf	others
Cc1cccc(S(=O)(=O)Nc2cc(Cl)ccc2N2CCOCC2)c1	4	-2	87*	-9	0	2	31
CC(=O)Nc1ccc(C(=O)Nc2nc(-c3cccnc3)cs2)cc1	2	-1	60*	36	0	1	2
COc1ccc(-c2cc(C(=O)NN=Cc3cccnc3)c3ccccc3n2)c(OC)c1	-8	·	·	·	·	·	·
CC(=O)OCC1OC(n2c(S)c(C#N)c(-c3ccccc3)c(C#N)c2=O)C(OC(C)=O)C(OC(C)=O)C1OC(C)=O (stereo not drawn)	·	0	66*	6	0	-5	22
O=C(NN=Cc1ccc(-c2ccccc2[N+](=O)[O-])o1)[C@H]1C[C@@H]1c1ccccc1	5	·	·	·	·	·	·
CC(=NNC(=S)N1CCCC1)c1ccccn1	·	·	67*	20	-1	·	12
CC(C)(NC(=O)c1ccccc1)c1nc2ccccc2s1	2	-2	60*	-1	0	0	38
COC(=O)c1ccc(/C=C/c2ccc3cccc(OC)c3n2)cc1	-308	10	74*	23	0	3	26
Cc1ccc(CNc2ccc3c(c2)OCO3)cc1	-4	6	40	-15	0	-478	·
COC(=O)c1c(NS(=O)(=O)c2ccccc2)csc1C	0	9	91*	6	0	0	78*	Diaph ctr 10uM=72*;Diaph ctr 30uM=56*
O=C(O)c1ccc(C=NNC(=O)c2ccc(F)cc2)cc1	5	·	·	·	·	·	·
c1ccc(Cc2nn3c(COc4ccccc4)nnc3s2)cc1	1	-20	63*	-1	0	-8	24
CN(N=Cc1ccc(O)cc1O)c1ncc(C(F)(F)F)cc1Cl	-4	·	·	·	·	·	·
OCCCNc1c2c(nc3cc(-c4ccc(Cl)cc4)nn13)CCC2	-13	-3	70*	4	0	-8	45
C/C(Cn1nnc([N+](=O)[O-])n1)=N\NC(=O)c1cccc(Cl)c1	·	8	68*	6	2	0	59*	Diaph ctr 10uM=27;Diaph ctr 30uM=26
CCOc1ccc(-c2c(C(=O)N/N=C/c3cccs3)nnn2-c2nonc2N)cc1	·	-7	-4	4	-1	-12	·
CCOC(=O)c1ccc(NC(=O)COc2cc(=O)n(CC)c3ccccc23)cc1	5	-2	5	9	0	1	·
COc1cccc(-c2c(C(=O)NN=Cc3ccsc3)nnn2-c2nonc2N)c1	5	·	·	·	·	·	·
Cc1cc(C)c2cccc(N)c2n1	6	17	22	-3	0	8	·
S=c1[nH]nc(C2CCCCC2)n1N=Cc1cccs1	6	·	·	·	·	·	·
COc1ccc(CNC(=O)CC(C)=NNC(=O)COc2ccc(Br)cc2)cc1	5	·	·	·	·	·	·
[O-]/[N+](=C\c1ccccc1)c1ccc(Br)cc1	-1	-1	84*	-2	0	-2	91*	Diaph ctr 10uM=72*;Diaph ctr 30uM=38
CC(C)N1CCC(=NNc2ccc(S(=O)(=O)N3CCOCC3)cc2[N+](=O)[O-])CC1	6	0	8	2	0	17	·
Nc1nnn(CC(=O)NN=C/C=C/c2ccccc2)n1	4	·	·	·	·	·	·
CCc1cc(-c2n[nH]c(C)c2-c2nc(C)cs2)c(O)cc1OC	-1	-4	69*	-12	1	2	41
SMILES	UCH37 DUB inh	HKDC1 inh	PfG6PD inh	Cardio protect	aDG glyco act	Beta2AR agonist	PfGluPho conf	others
O=C(Nc1nnc(COc2ccc(Cl)cc2)s1)c1ccco1	-1	-13	66*	0	0	-12	36
O=C(CCCCCNC(=O)c1ccccc1)NN=Cc1ccccc1	4	·	·	·	·	·	·
CC(On1c(-c2ccccc2)nc2ccc(Cl)cc21)C(=O)O (stereo not drawn)	5	-6	-1	0	0	1	·
CC(CC(=O)Nc1ccc(Cl)c(C(F)(F)F)c1)=NNC(=O)c1cccc(O)c1	0	·	·	·	·	·	·
COc1ccc(C=Nn2c(C)nc3sc(C)c(C)c3c2=O)cc1OC	4	·	·	·	·	·	·
CC(=O)C(=NNc1ccccc1)Sc1nnc(CCc2ccccc2)n1-c1ccccc1	7	·	·	·	·	·	·
COc1ccc(N2C(=O)/C(=C/c3cccs3)NC2=S)cc1	2	-36	79*	-4	0	-4	64*	Diaph ctr 10uM=-16;Diaph ctr 30uM=-8
COc1cc(C(=O)Nc2scc(-c3ccccc3)c2C(=O)O)cc(OC)c1OC	4	4	69*	0	0	13	31
O=C(O)c1ccc2nc(-c3ccco3)c(-c3ccco3)nc2c1	-75	12	51	0	0	-1	·
O=c1[nH]c(CSc2nnc(-c3ccncc3)n2Cc2ccco2)nc2ccccc12	6	5	-9	16	0	-7	·
Cc1ccc(/C=[N+](\[O-])c2ccc(N(C)C)cc2)c2nsnc12	4	2	64*	-14	-1	-5	1
CCOc1cc(C=NNC(=O)CN2CCCCC2)ccc1O	-1	·	·	·	·	·	·
O=[N+]([O-])c1cc(Cl)ccc1Sc1cccc2cccnc12	5	0	129*	-4	0	8	90*	Diaph ctr 10uM=88*;Diaph ctr 30uM=82*
COc1nc(Nc2cccc([N+](=O)[O-])c2)nc(OC)n1	5	6	10	-4	0	11	·
Cc1ccc(-c2c(C(=O)N/N=C/c3cccc(Cl)c3)nnn2-c2nonc2N)cc1	·	2	145*	5	0	2	110*	Diaph ctr 10uM=99*;Diaph ctr 30uM=84*
CN(C)c1ccc(C(=S)N2CCN(Cc3ccccc3)CC2)cc1	8	-8	69*	-6	0	7	46
Clc1ccc(-c2nc3ccc(Cl)cn3c2Cc2ccccc2)cc1	·	·	102*	-10	0	·	17
C#CCN1C(=O)S/C(=C/c2cc(C)n(CC)c2C)C1=O	-1	-7	8	-7	0	6	·
CCN(C(=O)CN1CCN(c2ccc(O)cc2)CC1)c1c(N)n(Cc2ccccc2)c(=O)[nH]c1=O	2	10	73*	0	0	9	36
COc1cc(C(=O)NN=Cc2ccc(OC(=O)N3CCOCC3)cc2)cc(OC)c1OC	6	·	·	·	·	·	·
COc1cc(/C=C/c2ccc3cccc(O)c3n2)cc(Cl)c1OC	-2	-2	73*	34	2.5*	7	-2
O=C(Nc1ccccc1C(=O)O)c1cccc(F)c1	5	-2	-12	8	0	-3	·
CCOc1ccc(N=C2NN=C(c3cc(C)n(CC4CCCO4)c3C)CS2)cc1 (stereo not drawn)	5	-17	29	-6	0	0	·

Assay outcomes from PubChem.
